# Measured values reported in ChEMBL document CHEMBL4680221, “Discovery of pyrazole derivatives as cellular active inhibitors of histone lysine specific demethylase 5B (KDM5B/JARID1B)” (Eur J Med Chem, 2020).
# Activity calls are given as the source filed them. The calls are words filed in the database; no cut-off is given here.
# What was measured:
# [1] = biological target: T1, Lysine-specific demethylase 5B (Homo sapiens, UniProt Q9UGL1); experiment: Inhibition of recombinant human N-terminal FLAG-tagged KDM5B expressed in Sf9 insect cells using biotin-H3K4me as substrate by ALPHA
# T1 sequence (Q9UGL1 whole entry): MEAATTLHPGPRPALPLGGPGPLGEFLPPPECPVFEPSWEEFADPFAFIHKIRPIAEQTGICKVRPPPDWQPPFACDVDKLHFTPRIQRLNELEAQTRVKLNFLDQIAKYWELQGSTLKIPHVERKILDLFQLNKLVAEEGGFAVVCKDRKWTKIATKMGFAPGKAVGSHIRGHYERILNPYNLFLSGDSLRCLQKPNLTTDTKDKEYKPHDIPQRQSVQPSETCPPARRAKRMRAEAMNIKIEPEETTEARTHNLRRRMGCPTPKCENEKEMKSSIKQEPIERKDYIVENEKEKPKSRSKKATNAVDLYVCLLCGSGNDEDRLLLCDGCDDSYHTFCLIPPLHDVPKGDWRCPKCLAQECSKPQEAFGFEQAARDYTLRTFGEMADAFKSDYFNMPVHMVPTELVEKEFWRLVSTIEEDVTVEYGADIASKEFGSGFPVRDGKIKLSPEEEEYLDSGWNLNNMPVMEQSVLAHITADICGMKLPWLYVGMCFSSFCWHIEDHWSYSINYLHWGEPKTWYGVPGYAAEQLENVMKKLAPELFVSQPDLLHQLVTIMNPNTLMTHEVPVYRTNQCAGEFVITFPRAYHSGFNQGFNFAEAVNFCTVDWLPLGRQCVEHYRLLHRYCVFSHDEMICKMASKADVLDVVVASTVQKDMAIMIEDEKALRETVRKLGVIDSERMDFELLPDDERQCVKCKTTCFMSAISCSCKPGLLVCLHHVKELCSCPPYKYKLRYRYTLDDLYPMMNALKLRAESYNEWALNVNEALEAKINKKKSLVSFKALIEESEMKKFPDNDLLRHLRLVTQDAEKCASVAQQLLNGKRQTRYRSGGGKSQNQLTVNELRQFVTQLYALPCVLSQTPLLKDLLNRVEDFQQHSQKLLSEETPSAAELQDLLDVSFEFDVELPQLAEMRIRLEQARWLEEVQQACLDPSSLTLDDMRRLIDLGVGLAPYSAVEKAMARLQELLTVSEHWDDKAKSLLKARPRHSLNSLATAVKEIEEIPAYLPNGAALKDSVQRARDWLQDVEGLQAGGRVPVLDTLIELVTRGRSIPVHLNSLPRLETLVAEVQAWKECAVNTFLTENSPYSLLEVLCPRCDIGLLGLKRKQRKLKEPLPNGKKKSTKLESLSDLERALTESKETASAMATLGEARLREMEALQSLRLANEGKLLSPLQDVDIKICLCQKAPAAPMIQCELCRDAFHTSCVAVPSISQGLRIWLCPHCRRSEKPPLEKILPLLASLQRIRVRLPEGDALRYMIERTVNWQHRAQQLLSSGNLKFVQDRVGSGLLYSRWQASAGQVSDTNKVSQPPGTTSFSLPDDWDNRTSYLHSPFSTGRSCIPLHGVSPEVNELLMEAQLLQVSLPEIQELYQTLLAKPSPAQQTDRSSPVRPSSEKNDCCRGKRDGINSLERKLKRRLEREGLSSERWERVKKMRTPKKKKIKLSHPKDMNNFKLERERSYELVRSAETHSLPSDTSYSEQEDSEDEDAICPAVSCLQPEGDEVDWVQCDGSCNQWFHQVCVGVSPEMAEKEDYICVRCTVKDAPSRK
# Procedure, shortened: (§1)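 ALPHA demethylase assay. Recombinant KDM5B (4 nM) was preincubated with compound, then biotin-H3K4me3 peptide (64 nM) was added. Buffer: 10 μM α-KG, 100 μM ascorbate, 50 μM (NH4)2Fe(SO4)2, 50 mM HEPES pH 7.5, 0.01% Tween 20, 0.1% BSA. Read-out used streptavidin donor and H3K4me1-2 antibody acceptor beads. Data were normalized to blank control and IC50 fitted.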
# [2] = biological target: T1, Lysine-specific demethylase 5B; experiment: Inhibition of recombinant human N-terminal FLAG-tagged KDM5B expressed in Sf9 insect cells at 10 uM using biotin-H3K4me as substrate by ALPHA relative to control; procedure, shortened: as §1
# [3] = Cytotoxicity against human GES1 cells assessed as reduction in cell proliferation at 100 uM by MTS assay relative to control; assay type: cell-based; settings: read-out: Activity
# Procedure, shortened: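 Normal human gastric epithelial GES-1 cells, seeded at 3×10^3 cells per well and exposed to 100 μM. Antiproliferation rate was read by MTS assay.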
# MKN-45 [4] = experiment: Antimigratory activity in human MKN-45 cells at 20 uM measured after 24 hrs by transwell assay; assay type: functional, cell-based
# MKN-45 [5] = experiment: Antimigratory activity in human MKN-45 cells at 20 uM measured up to 48 hrs by wound healing assay; assay type: functional, cell-based; settings: time hrs <=48
# Procedure, shortened: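 MKN45 cells were grown to confluence in 24 h, then scratched with a pipette tip and washed with PBS. Medium was changed to fresh medium with 2% FBS plus compound. The wound was photographed by microscope at 0, 6, 12, 24 and 48 h. Three independent experiments.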
# MKN-45 [6] = experiment: Antiproliferative activity against human MKN-45 cells assessed as reduction in cell proliferation measured after 4 days by MTS assay; assay type: functional, cell-based; settings: MKN-45, 96 h
# Procedure, shortened: (§2)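 MKN45 cells were seeded at 3×10^3 cells per well and treated for 4 or 6 days, as indicated. Proliferation was read by MTS assay and IC50 derived. Three independent experiments, mean ± SD.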
# MKN-45 [7] = experiment: Antiproliferative activity against human MKN-45 cells assessed as reduction in cell proliferation measured after 6 days by MTS assay; assay type: functional, cell-based; settings: MKN-45, 144 h; procedure, shortened: as §2
# [8] = biological target: T1, Lysine-specific demethylase 5B; experiment: Inhibition of KDM5B in human MKN-45 cells assessed as increase in H3K4me2 accumulation at 20 uM measured after 5 days by Hoechst 33342 staining based immunofluorescence assay; assay type: cell-based; settings: time 5.0 day
# Procedure, shortened: (§3)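 MKN45 cells were seeded and left 24 h, then treated for 5 days. Cells were fixed in 4% paraformaldehyde, permeabilised with 0.1% Triton X-100 for 20 min and blocked with 5% BSA for 1 h. H3K4me2 or H3K4me3 primary antibody was applied at 4°C overnight, followed by Alexa Fluor 488 secondary and Hoechst 33342 (5 µg/mL) nuclear stain. Signal was quantified by high content imaging; three independent experiments.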
# MKN-45 [9] = experiment: Inhibition of KDM4 in human MKN-45 cells assessed as increase in H3K9me3 accumulation at 20 uM measured after 5 days by Western blot analysis; assay type: cell-based; settings: time 5.0 day
# Procedure, shortened: (§4)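 MKN45 cells were treated for 5 days and lysed in RIPA buffer. About 30 µg protein was run on 10% SDS-PAGE and transferred to 0.2 µm nitrocellulose, then blocked with 5% milk in PBS for 2 h. Blots were probed for histone methylation marks with histone 3 as loading control and detected by ECL.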
# MKN-45 [10] = experiment: Inhibition of KDM4 in human MKN-45 cells assessed as increase in H3K9me2 accumulation at 20 uM measured after 5 days by Western blot analysis; assay type: cell-based; settings: time 5.0 day; procedure, shortened: as §4
# MKN-45 [11] = experiment: Antiproliferative activity against human MKN-45 cells assessed as reduction in cell proliferation measured after 6 days by MTS assay relative to control; assay type: functional; set-up: scale not given: the % may be the effect or the level left; settings: time 6 day; procedure, shortened: as §2
# [12] = biological target: T1, Lysine-specific demethylase 5B; experiment: Inhibition of KDM5B in human MKN-45 cells assessed as increase in H3K4me2 accumulation at 20 uM measured after 5 days by Western blot analysis; assay type: cell-based; settings: time 5.0 day; procedure, shortened: as §4
# MKN-45 [13] = experiment: Inhibition of KDM6 in human MKN-45 cells assessed as increase in H3K27me2 accumulation at 20 uM measured after 5 days by Western blot analysis; assay type: cell-based; settings: time 5.0 day; procedure, shortened: as §4
# MKN-45 [14] = experiment: Antiproliferative activity against human MKN-45 cells assessed as reduction in cell proliferation measured after 4 days by MTS assay relative to control; assay type: functional; set-up: scale not given: the % may be the effect or the level left; settings: time 4 day; procedure, shortened: as §2
# [15] = biological target: T1, Lysine-specific demethylase 5B; experiment: Inhibition of KDM5B in human MKN-45 cells assessed as increase in H3K4me3 accumulation at 20 uM measured after 5 days by Hoechst 33342 staining based immunofluorescence assay; assay type: cell-based; settings: time 5.0 day; procedure, shortened: as §3
# [16] = biological target: T1, Lysine-specific demethylase 5B; experiment: Inhibition of KDM5B in human MKN-45 cells assessed as protein stabilization at 0.5 to 30 uM measured after 1 hr by cellular thermal shift assay; assay type: cell-based; settings: dose 0.5-30 µM
# Procedure, shortened: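 MKN45 cells (5×10^5) were treated with compound or DMSO for 1 h, washed in PBS and resuspended in PBS with protease inhibitors. Cells were heated at 46 °C for 3 min, then freeze-thawed three times in liquid nitrogen. KDM5B in the supernatant was measured by western blot with GAPDH control. Repeated three times.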
# [17] = biological target: T1, Lysine-specific demethylase 5B; experiment: Inhibition of KDM5B in human MKN-45 cells assessed as increase in H3K4me3 accumulation at 20 uM measured after 5 days by Western blot analysis; assay type: cell-based; settings: time 5.0 day; procedure, shortened: as §4
# [18] = biological target: T1, Lysine-specific demethylase 5B; experiment: Inhibition of KDM5B in human MKN-45 cells assessed as increase in H3K4me1 accumulation at 20 uM measured after 5 days by Western blot analysis; assay type: cell-based; settings: time 5.0 day; procedure, shortened: as §4
Structure (SMILES),IC50 [1],inhibition [2],also measured
COc1ccc(-n2cc(C(=O)N3CCN(CCN4CCCC4)CC3)c(-c3ccccc3)n2)cc1,> 10000 nM,17.2%,
O=C(NCCN1CCOCC1)c1cn(-c2ccccc2)nc1-c1cccs1,335 nM,75.4%,
O=C(c1cn(-c2ccccc2)nc1-c1ccccc1)N1CCN(CCN2CCCC2)CC1,232 nM,86.6%,
Cc1ccc(-c2nn(-c3ccc(C)cc3)cc2C(=O)N2CCN(CCN3CCCC3)CC2)cc1,851 nM,76.5%,
Cc1ccccc1-n1cc(C(=O)NCCN2CCOCC2)c(-c2ccccc2)n1,> 10000 nM,-7.78%,
Cc1cccc(-n2cc(C(=O)NCCN3CCOCC3)c(-c3ccccc3)n2)c1,> 10000 nM,20.9%,
O=C(NCCN1CCOCC1)c1c[nH]nc1-c1ccccc1,5390 nM,75.7%,
Cc1ccc(-n2cc(C(=O)NCC(C)(C)N3CCOCC3)c(-c3ccccc3)n2)cc1,191 nM,82.4%,
CC(C)c1c(-c2ccccc2)[nH]c2c(C#N)cnn2c1=O,10.5 nM,,inhibition at 100 µM [3]: < 10%; Activity (MKN-45 [4]): Active; Activity (MKN-45 [5]): Active; IC50 (MKN-45 [6]): 30300 nM; IC50 (MKN-45 [7]): 23800 nM
Cc1ccccc1-c1nn(-c2ccccc2)cc1C(=O)NCCN1CCOCC1,> 10000 nM,9.25%,
Cc1cncc(C(=O)NCCN2CCOCC2)c1,> 10000 nM,33.6%,
C#CCNC(=O)c1cn(-c2ccccc2)nc1-c1ccccc1,348 nM,84.6%,
CC(C)N(CCNC(=O)c1cn(-c2ccccc2)nc1-c1ccccc1)C(C)C,2240 nM,67%,
O=C(NCCN1CCOCC1)c1cn(-c2ccccc2)nc1-c1ccncc1,237 nM,81.3%,
COC(=O)CCNC(=O)c1cn(-c2ccc(C)cc2)nc1-c1ccccc1,251 nM,82.1%,
O=C(NCC1(N2CCOCC2)CCCCC1)c1cn(-c2ccccc2)nc1-c1ccccc1,> 10000 nM,-1.95%,
COc1ccccc1-n1cc(C(=O)NCC(C)(C)N2CCOCC2)c(-c2ccccc2)n1,93.2 nM,92.3%,
Cc1ccc(-n2nc(-c3ccccc3)nc2C(=O)NCC(C)(C)N2CCOCC2)cc1,> 10000 nM,28.9%,

Structure (SMILES),IC50 [1],inhibition [2],also measured
O=C(NCCN1CCOCC1)c1cn(-c2ccccc2)nc1-c1ccc(Cl)cc1,572 nM,72%,
CCc1ccc(-c2nn(-c3ccccc3)cc2C(=O)NCCN2CCOCC2)cc1,1350 nM,45.3%,
COc1ccc(-n2nc(-c3ccccc3)nc2C(=O)NCC(C)(C)N2CCOCC2)cc1,> 10000 nM,28%,inhibition [8]: inactive; inhibition (MKN-45 [9]): inactive; Activity (MKN-45 [4]): inactive; inhibition (MKN-45 [10]): inactive; Activity (MKN-45 [11]): 13.24%; inhibition [12]: inactive; inhibition (MKN-45 [13]): inactive; Activity (MKN-45 [5]): inactive; Activity (MKN-45 [14]): 10.32%; inhibition [15]: inactive; inhibition [16]: inactive; inhibition [17]: inactive; inhibition [18]: inactive
COc1ccc(-n2cc(C(=O)NCCN3CCOCC3)c(-c3ccccc3)n2)cc1,108 nM,93%,
COc1ccc(-c2nn(-c3ccccc3)cc2C(=O)NCCN2CCOCC2)cc1,238 nM,82.3%,
Cc1ccc(-n2cc(C(=O)NCCN3CCOCC3)c(-c3ccccc3)n2)cc1,851 nM,66.8%,
O=C(NCCN1CCOCC1)c1cn(-c2ccc(Cl)cc2)nc1-c1ccccc1,> 10000 nM,8.69%,
O=C(NCCN1CCOCC1)c1cncc(-c2ccccc2)c1,> 10000 nM,42.5%,
CC(C)c1ccc(-n2cc(C(=O)NCCN3CCOCC3)c(-c3ccccc3)n2)cc1,> 10000 nM,14.8%,
CC(C)c1ccc(-c2nn(-c3ccccc3)cc2C(=O)NCCN2CCOCC2)cc1,> 10000 nM,-5.81%,
CC(C)(CNC(=O)c1cn(-c2ccc(Cl)cc2)nc1-c1ccccc1)N1CCOCC1,541 nM,62%,
Cc1ccc(NC(=O)c2cn(-c3ccc(C)cc3)nc2-c2ccccc2)cc1,323 nM,79.5%,
CC(C)(CNC(=O)c1cn(-c2ccccc2)nc1-c1ccccc1)N1CCN(c2ccccc2)CC1,200 nM,92.3%,
CCc1ccc(-n2cc(C(=O)NCCN3CCOCC3)c(-c3ccccc3)n2)cc1,> 10000 nM,20%,
Cc1n[nH]cc1C(=O)NCCN1CCOCC1,> 10000 nM,21.5%,
Cc1ccc(-n2cc(C(=O)N3CCN(CCN4CCCC4)CC3)c(-c3ccccc3)n2)cc1,73 nM,94.2%,
O=C(NCCN1CCOCC1)c1cn(-c2ccccc2)nc1-c1ccccc1,310 nM,76.4%,
